Measured values reported in ChEMBL document CHEMBL1123896 (J Med Chem, 1987).

How the values were obtained:
[1] = Apparent lipophilicity (log kw) at pH 7.5; type: physicochemical; conditions: buffer
In short: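 Measured at pH 7.5 by RP-HPLC. Capacity factors were extrapolated to 0% methanol, and the resulting log kw was taken as apparent lipophilicity. Values that could not be measured were estimated from derived fragmental values.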

[2] = Selectivity pIC50 (sigma)-pIC50(D2)
[3] = target: D(2) dopamine receptor (Rattus norvegicus) (UniProt P61169)
Sequence of D(2) dopamine receptor (Rattus norvegicus) (P61169 whole entry): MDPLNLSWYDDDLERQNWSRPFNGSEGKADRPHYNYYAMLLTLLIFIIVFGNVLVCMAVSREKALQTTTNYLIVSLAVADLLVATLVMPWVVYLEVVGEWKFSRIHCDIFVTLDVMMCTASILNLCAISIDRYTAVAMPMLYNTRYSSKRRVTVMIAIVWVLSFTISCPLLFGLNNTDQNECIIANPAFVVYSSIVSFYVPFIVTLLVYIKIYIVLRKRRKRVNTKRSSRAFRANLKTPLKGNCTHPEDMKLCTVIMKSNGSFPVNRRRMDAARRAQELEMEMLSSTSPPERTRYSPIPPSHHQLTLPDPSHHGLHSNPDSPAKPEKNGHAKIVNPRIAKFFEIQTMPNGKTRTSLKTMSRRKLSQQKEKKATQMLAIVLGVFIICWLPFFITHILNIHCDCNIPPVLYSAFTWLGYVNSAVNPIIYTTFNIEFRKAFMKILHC

[4] = target: D(2) dopamine receptor (Rattus norvegicus) (UniProt P61169); experiment: Eudisimic index was determined for the compound against Dopamine receptor D2
In short: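 Eudismic index is the log of the eutomer/distomer affinity ratio, calculated as pIC50(eutomer) − pIC50(distomer) for each enantiomer pair. The pIC50 values come from displacement of specific [3H]spiperone binding at the dopamine D2 receptor.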

[5] = target: Sigma non-opioid intracellular receptor 1 (Rattus norvegicus) (UniProt Q9R0C9); experiment: Eudisimic index was determined for the compound against sigma receptor
Sequence of Sigma non-opioid intracellular receptor 1 (Rattus norvegicus) (Q9R0C9 whole entry): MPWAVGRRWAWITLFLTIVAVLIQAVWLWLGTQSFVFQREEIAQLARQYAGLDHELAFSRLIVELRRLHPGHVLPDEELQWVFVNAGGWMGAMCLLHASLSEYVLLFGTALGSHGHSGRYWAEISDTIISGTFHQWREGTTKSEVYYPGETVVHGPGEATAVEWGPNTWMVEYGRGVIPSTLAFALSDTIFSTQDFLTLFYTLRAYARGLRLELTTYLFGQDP
In short: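 Eudismic index is the log of the eutomer/distomer affinity ratio, calculated as pIC50(eutomer) − pIC50(distomer) for each enantiomer pair, using σ-receptor binding pIC50 values.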

[6] = target: Sigma non-opioid intracellular receptor 1 (Rattus norvegicus, UniProt Q9R0C9); experiment: Binding affinity against sigma receptor
Sequence of Sigma non-opioid intracellular receptor 1 (Q9R0C9 whole entry): as above

D(2) dopamine receptor = D(2) dopamine receptor (Rattus norvegicus, UniProt P61169); experiment: Binding affinity for dopamine receptor D2 was evaluated by the ability to displace [3H]spiperone
Sequence of D(2) dopamine receptor (P61169 whole entry): as the sequence (P61169 whole entry) above

| SMILES | Log kw [1] | Selectivity [2] | EI [4] | EI [5] | other results |
| --- | --- | --- | --- | --- | --- |
| Oc1cccc([C@@H]2CCCN(CCc3ccccc3)C2)c1 | 2.27 | 0.44 | – | – | – |
| CCCN1CCC[C@@H](c2cccc(O)c2)C1 [PRECLAMOL] | 1.05 | – | – | – | – |
| CC(C)N1CCC[C@H](c2cccc(O)c2)C1 | 0.84 | – | 1.53 | – | EI [3]: 0.07 |
| Oc1cccc([C@@H]2CCCNC2)c1 | 0.41 | -0.95 | – | – | – |
| CCN1CCC[C@@H](c2cccc(O)c2)C1 | 0.84 | – | – | – | – |
| CCCCN1CCC[C@H](c2cccc(O)c2)C1 | 1.41 | – | 0.99 | 0.54 | – |
| CCCN1CCC[C@H](c2cccc(O)c2)C1 | 1.05 | – | 0.61 | 0.71 | – |
| CC(C)N1CCC[C@@H](c2cccc(O)c2)C1 | 0.84 | 0.23 | – | – | – |
| CN1CCC[C@@H](c2cccc(O)c2)C1 | 0.94 | 0.01 | – | – | IC50 [6]: 1910 nM; IC50 (D(2) dopamine receptor): 1950 nM |
| CCCCN1CCC[C@@H](c2cccc(O)c2)C1 | 1.41 | 0.95 | – | – | – |
| Oc1cccc([C@H]2CCCN(CCc3ccccc3)C2)c1 | 2.27 | – | 1.45 | 0.3 | – |
| CCN1CCC[C@H](c2cccc(O)c2)C1 | 0.84 | – | – | – | – |
| CN1CCC[C@H](c2cccc(O)c2)C1 | 0.96 | – | 0.32 | 0.71 | – |
| Oc1cccc([C@H]2CCCNC2)c1 | 0.41 | -1.02 | 0.6 | 0.53 | – |
